Reference: paper PMC3687671 (British Journal of Pharmacology, 2013)
Entries after “also recorded” stand apart in the source; their conditions may differ. Like-named read-outs stand apart in the source and are kept apart here. One block for each compound: values may come before it.

Experiments:
human CSE = human CSE (Homo sapiens, UniProt P32929); assay: H2S production by purified recombinant GST-CSE; format: biochemical; settings: for IC50: 10 μM PLP, 1 mM L-cys, inhibitor added 15 min before L-cys, 60 min, 37°C
Method in brief: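 Human CSE was made as a GST fusion in E. coli BL21(DE3) Codon Plus (0.1 mM IPTG, overnight at 18°C) and GSH-affinity purified. Each 100 μL reaction held 5 μg enzyme, 0.01 mM PLP, 1 mM L-cys and 50 mM sodium phosphate pH 8.2. Test compound was preincubated 15 min before L-cys, then 60 min at 37°C. ZnAc then TCA; methylene blue absorbance at 655 nm read against H2S calibration; n = 9.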

human CBS = molecular target: T1, human CBS (Homo sapiens, UniProt P35520); assay: H2S production by purified recombinant GST-CBS; format: biochemical
T1 sequence (P35520 1-551): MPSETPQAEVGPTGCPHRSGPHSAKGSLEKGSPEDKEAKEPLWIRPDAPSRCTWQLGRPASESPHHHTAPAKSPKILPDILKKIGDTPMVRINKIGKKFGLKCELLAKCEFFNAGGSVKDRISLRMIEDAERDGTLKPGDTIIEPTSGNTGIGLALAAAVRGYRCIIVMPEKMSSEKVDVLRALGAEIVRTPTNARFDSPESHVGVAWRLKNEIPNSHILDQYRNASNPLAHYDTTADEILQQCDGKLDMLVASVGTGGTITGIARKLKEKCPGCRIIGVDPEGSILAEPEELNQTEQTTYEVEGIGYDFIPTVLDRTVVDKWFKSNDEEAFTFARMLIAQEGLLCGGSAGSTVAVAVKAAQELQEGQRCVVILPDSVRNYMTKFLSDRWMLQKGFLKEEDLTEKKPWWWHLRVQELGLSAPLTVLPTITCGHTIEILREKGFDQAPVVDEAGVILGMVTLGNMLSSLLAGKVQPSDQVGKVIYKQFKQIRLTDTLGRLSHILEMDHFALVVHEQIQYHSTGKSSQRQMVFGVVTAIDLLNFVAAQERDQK
Method in brief: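 Human CBS was expressed as an N-terminal GST fusion in E. coli BL21(DE3) Codon Plus (0.3 mM δ-ALA, 0.1 mM IPTG, overnight at 30°C) and purified by GSH affinity. Each 100 μL reaction held 5 μg enzyme, 0.01 mM PLP, 1 mM L-cys, 1 mM homocysteine and 50 mM sodium phosphate pH 8.2. Test compound went in 15 min before substrate, then 60 min at 37°C. Stopped with ZnAc/TCA; methylene blue A655 against H2S standard curve; n = 9.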

rat aortic rings = assay: Isolated rat aortic ring assay; settings: cumulative concentration-response
Method in brief: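 Thoracic aortic rings (2–3 mm) from Sprague–Dawley rats (~300 g) were held in oxygenated Krebs–Henseleit at 37°C under 1 g resting tension, with isometric force recorded. Test compound was added 20 min before 1 μM phenylephrine. At the contraction plateau, cumulative L-cys concentration–response curves were run. At least four rings, each from a different rat; mean ± SEM.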

Chain of human CSE (P32929 whole entry, the tested form may be a part): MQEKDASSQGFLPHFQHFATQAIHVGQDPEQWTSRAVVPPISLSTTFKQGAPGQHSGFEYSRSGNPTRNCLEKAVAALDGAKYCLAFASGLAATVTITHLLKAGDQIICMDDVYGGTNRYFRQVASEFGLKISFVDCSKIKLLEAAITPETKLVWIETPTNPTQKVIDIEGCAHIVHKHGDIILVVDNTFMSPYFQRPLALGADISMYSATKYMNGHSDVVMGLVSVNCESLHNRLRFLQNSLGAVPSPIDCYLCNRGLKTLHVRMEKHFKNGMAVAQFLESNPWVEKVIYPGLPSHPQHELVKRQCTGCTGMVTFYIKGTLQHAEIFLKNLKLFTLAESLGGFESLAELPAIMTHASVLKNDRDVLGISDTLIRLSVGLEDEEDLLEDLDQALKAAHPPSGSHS

IC50 (human CSE; CSE, IC50, 5 μg CSE): 1 ± 0.1 µM
Structure (SMILES): NCCO/C=C/[C@H](N)C(=O)O [AVG, aminoethoxyvinylglycine]
Effect on CBS activity (human CBS; up to 1 mM): Neither PAG nor AVG had any effect on CBS activity; also recorded: failed to reduce CBS activity

CSE H2S production (% of control) (human CSE; 0.1 mM compound): 83.3 ± 19.2 % of control
Effect on CSE activity (human CSE; 1 mM): showed a tendency to reduce CSE activity
CSE H2S production (% of control) (human CSE; 1 mM compound): 73.3 ± 18.6 % of control
CBS H2S production (% of control) (human CBS; 0.1 mM compound): 94.2 ± 20.5 % of control
CBS H2S production (% of control) (human CBS; 1 mM compound): 80.6 ± 21.0 % of control
Structure (SMILES): N[C@@H]1CON=C1O [D-Cycloserine, D-cycloserine]

Structure (SMILES): N[C@H](CS)C(=O)O [D-cysteine]
Relaxation of phenylephrine-contracted aortic rings (rat aortic rings): but not D-cysteine, led to a concentration-dependent relaxation

Inhibition of CSE activity (human CSE; 5 μM): did not inhibit CSE activity
Maximal inhibition of CSE activity (human CSE; 250 μM): 75%
Structure (SMILES): CCN(CC)/[N+]([O-])=N/O.CCNCC [DEA/NO, diethylamine NONOate]
Effect on CSE activity (human CSE; NO donor, concentration-response): concentration dependently attenuated CSE activity
Effect on CBS activity (human CBS; NO donor, up to 250 μM): did not affect CBS activity; also recorded: CBS was resistant

Inhibition of CSE activity (human CSE; 5 μM): approximately 60%
Inhibition of CSE activity (human CSE; 50 μM): abolished CSE activity
Selectivity towards CSE versus CBS (human CSE; IC50 CBS / IC50 CSE): 60 fold
IC50 (human CSE; read-out: CSE, IC50, 5 μg CSE): 4.83 ± 0.31 µM
Inhibition of CBS (human CBS; 100 μM): approximately 30%
Structure (SMILES): NO [HA, hydroxylamine]

CSE H2S production (% of control) (human CSE; 0.1 mM compound): 93.3 ± 23.0 % of control
Effect on CSE activity (human CSE; 1 mM): showed a tendency to reduce CSE activity
CBS H2S production (% of control) (human CBS; 0.1 mM compound): 86.4 ± 9.4 % of control
CBS H2S production (% of control) (human CBS; 1 mM compound): 88.4 ± 2.1 % of control
Structure (SMILES): NNC(=O)c1ccncc1 [Isoniazid, isoniazid]

Structure (SMILES): N[C@@H](CS)C(=O)O [L-cys, L-cysteine]
Relaxation of phenylephrine-contracted aortic rings (rat aortic rings): led to a concentration-dependent relaxation

Structure (SMILES): C[Se]C[C@H](N)C(=O)O [Methylseleno-cysteine, methylselenocysteine]
CSE H2S production (% of control) (human CSE; 0.1 mM compound): 85.5 ± 4.4 % of control
CSE H2S production (% of control) (human CSE; 1 mM compound): 79.7 ± 4.3 % of control
Effect on CSE activity (human CSE; 0.1 and 1 mM (Table 2)): did not inhibit the activity of neither CBS nor CSE
CBS H2S production (% of control) (human CBS; 0.1 mM compound): 95.5 ± 2.1 % of control
CBS H2S production (% of control) (human CBS; 1 mM compound): 79.2 ± 5.1 % of control
Effect on CBS activity (human CBS; 0.1 and 1 mM (Table 2)): did not inhibit the activity of neither CBS nor CSE

CSE H2S production (% of control) (human CSE; 0.1 mM compound): 96.7 ± 7.1 % of control
CSE H2S production (% of control) (human CSE; 1 mM compound): 81.7 ± 12.5 % of control
CBS H2S production (% of control) (human CBS; 0.1 mM compound): 74.0 ± 12.8 % of control
CBS H2S production (% of control) (human CBS; 1 mM compound): 90.1 ± 14.3 % of control
Structure (SMILES): C#CCN(C)Cc1ccccc1 [Pargyline, pargyline]
Effect on CSE activity (human CSE; 0.1 and 1 mM (Table 2)): failed to significantly reduce CSE or CBS activity
Effect on CBS activity (human CBS; 0.1 and 1 mM (Table 2)): failed to significantly reduce CSE or CBS activity

CSE H2S production (% of control) (human CSE; 0.1 mM compound): 86.7 ± 17.8 % of control
CSE H2S production (% of control) (human CSE; 1 mM compound): 76.7 ± 11.3 % of control
CBS H2S production (% of control) (human CBS; 0.1 mM compound): 88.4 ± 7.4 % of control
CBS H2S production (% of control) (human CBS; 1 mM compound): 93.8 ± 9.9 % of control
Structure (SMILES): C#CCOc1ccc(N)cc1C(=O)NCCCC [Parsalmide]
Effect on CSE activity (human CSE; 0.1 and 1 mM (Table 2)): failed to significantly reduce CSE or CBS activity
Effect on CBS activity (human CBS; 0.1 and 1 mM (Table 2)): failed to significantly reduce CSE or CBS activity

IC50 (human CSE; read-out: CSE, IC50, 5 μg CSE): 289 ± 7 µM
Potency on CBS relative to HA (human CBS): fourfold
Selectivity for CBS (fold lower IC50 for CBS versus CSE) (human CBS; IC50 CSE / IC50 CBS): fourfold
Structure (SMILES): N[C@H](C(=O)O)C(F)(F)F [Trifluoroalanine, trifluoroalanine]
